Our source for the Activity values is ChEMBL document CHEMBL1142097, “EthA, a common activator of thiocarbamide-containing drugs acting on different mycobacterial targets” (Antimicrob Agents Chemother, 2007).

In test [1] the test system is Mycobacterium tuberculosis variant bovis. Put plainly: Inhibition of mycolic acid synthesis in Mycobacterium bovis BCG str. Pasteur 1173P2 overexpressing ethA gene. The format is functional. The essentials: (§1)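 Mid-log cultures in Sauton medium exposed to graded drug concentrations (μg/ml) for 16 h at 37°C, then pulsed with 1 μCi/ml [2-14C]acetate for 8 h at 37°C. Cells PBS-washed, hydrolysed with 15% tetrabutylammonium hydroxide at 100°C overnight, methylated with CH3I in CH2Cl2; fatty and mycolic acid methyl esters resolved by TLC and autoradiographed.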

For test [2] the test system is unchanged. Nature of the test: Inhibition of oleic acid synthesis in Mycobacterium bovis BCG str. Pasteur 1173P2 overexpressing ethA gene. It is filed as functional. A digest of the protocol:
as §1

The source made the active and inactive calls. The calls are words filed in the database; no cut-off is given here.

Turning to `CC(C)CCSc1ccc(NC(=S)Nc2ccc(SCCC(C)C)cc2)cc1`, the outcome in test [1] and in test [2] was Active.
